In article PMC4265276 (Journal of Veterinary Pharmacology and Therapeutics, 2014):

What was measured:
Assay in all cases: Z'-Lyte kinase assay
Format in all cases: biochemical
Conditions in all cases: two replicates
[1] = target: High affinity nerve growth factor receptor (TRK-A) (Homo sapiens, UniProt P04629)
In short: (§1)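 Outsourced commercial profiling of the test compound against a panel of 38 non-JAK kinases, all screened with Z'-Lyte technology at a single concentration. Assay conditions and data analysis were specific to each kinase and set by the service provider. Every test was run in duplicate, and percent inhibition is reported separately for each replicate.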

[2] = target: p160ROCK protein kinase (Homo sapiens, UniProt Q13464)
In short: as §1

[3] = target: Vascular endothelial growth factor receptor 2 (VEGFR-2/FLK1) (Homo sapiens, UniProt P35968)
In short: as §1

[4] = target: T1, Aurora-related kinase 1 (ARK1) (Homo sapiens, UniProt O14965)
T1 sequence (O14965 1-403): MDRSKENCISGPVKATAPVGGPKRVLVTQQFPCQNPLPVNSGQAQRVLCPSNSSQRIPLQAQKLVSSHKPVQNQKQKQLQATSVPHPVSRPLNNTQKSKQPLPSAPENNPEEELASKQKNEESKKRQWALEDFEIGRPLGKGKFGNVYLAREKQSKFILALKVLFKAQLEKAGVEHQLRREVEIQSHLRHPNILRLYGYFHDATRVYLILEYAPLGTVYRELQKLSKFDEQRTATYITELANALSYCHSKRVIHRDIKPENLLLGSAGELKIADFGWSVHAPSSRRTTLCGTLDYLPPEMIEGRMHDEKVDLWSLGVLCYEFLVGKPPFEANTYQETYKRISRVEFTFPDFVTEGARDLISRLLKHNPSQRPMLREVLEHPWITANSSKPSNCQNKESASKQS
In short: as §1

[5] = target: Mitogen-activated protein kinase kinase kinase kinase 4 (MAP4K4/HGK) (Homo sapiens, UniProt O95819)
In short: as §1

Vascular endothelial growth factor receptor 2 (VEGFR-2/FLK1), sequence (P35968 20-1356): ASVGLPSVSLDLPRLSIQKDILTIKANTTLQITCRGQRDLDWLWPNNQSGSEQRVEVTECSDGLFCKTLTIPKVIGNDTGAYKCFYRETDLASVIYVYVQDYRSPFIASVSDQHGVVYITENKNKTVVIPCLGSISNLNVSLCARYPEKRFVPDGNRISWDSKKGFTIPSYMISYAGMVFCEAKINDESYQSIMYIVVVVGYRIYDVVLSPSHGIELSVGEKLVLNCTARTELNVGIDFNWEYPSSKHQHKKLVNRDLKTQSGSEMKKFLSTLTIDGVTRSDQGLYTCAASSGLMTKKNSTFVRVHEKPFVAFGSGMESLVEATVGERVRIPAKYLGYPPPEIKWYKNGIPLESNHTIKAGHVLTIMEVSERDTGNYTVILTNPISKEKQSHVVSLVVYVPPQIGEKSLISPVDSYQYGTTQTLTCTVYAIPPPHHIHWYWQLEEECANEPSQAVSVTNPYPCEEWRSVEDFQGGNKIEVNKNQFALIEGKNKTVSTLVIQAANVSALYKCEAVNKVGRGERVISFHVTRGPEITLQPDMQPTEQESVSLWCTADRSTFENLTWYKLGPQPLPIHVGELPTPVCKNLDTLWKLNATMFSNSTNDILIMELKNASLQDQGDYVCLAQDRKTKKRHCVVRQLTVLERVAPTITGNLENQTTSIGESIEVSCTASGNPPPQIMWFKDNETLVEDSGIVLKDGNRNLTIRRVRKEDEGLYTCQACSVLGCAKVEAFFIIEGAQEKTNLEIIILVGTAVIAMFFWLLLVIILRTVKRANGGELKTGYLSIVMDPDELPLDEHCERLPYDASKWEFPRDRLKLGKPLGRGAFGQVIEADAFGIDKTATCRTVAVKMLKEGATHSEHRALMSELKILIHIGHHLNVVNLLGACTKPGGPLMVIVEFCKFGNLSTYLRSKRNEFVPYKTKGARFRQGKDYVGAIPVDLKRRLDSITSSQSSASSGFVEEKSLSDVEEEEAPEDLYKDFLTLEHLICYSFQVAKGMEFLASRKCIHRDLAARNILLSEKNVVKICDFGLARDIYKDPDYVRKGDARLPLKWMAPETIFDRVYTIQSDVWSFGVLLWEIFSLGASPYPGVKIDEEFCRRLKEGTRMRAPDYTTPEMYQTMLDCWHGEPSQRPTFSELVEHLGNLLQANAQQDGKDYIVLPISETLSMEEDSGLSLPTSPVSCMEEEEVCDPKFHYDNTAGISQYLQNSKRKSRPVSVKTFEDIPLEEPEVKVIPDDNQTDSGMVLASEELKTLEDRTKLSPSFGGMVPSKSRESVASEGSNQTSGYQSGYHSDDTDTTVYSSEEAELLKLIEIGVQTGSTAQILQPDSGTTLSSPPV
Mitogen-activated protein kinase kinase kinase kinase 4 (MAP4K4/HGK), sequence (O95819 2-1239): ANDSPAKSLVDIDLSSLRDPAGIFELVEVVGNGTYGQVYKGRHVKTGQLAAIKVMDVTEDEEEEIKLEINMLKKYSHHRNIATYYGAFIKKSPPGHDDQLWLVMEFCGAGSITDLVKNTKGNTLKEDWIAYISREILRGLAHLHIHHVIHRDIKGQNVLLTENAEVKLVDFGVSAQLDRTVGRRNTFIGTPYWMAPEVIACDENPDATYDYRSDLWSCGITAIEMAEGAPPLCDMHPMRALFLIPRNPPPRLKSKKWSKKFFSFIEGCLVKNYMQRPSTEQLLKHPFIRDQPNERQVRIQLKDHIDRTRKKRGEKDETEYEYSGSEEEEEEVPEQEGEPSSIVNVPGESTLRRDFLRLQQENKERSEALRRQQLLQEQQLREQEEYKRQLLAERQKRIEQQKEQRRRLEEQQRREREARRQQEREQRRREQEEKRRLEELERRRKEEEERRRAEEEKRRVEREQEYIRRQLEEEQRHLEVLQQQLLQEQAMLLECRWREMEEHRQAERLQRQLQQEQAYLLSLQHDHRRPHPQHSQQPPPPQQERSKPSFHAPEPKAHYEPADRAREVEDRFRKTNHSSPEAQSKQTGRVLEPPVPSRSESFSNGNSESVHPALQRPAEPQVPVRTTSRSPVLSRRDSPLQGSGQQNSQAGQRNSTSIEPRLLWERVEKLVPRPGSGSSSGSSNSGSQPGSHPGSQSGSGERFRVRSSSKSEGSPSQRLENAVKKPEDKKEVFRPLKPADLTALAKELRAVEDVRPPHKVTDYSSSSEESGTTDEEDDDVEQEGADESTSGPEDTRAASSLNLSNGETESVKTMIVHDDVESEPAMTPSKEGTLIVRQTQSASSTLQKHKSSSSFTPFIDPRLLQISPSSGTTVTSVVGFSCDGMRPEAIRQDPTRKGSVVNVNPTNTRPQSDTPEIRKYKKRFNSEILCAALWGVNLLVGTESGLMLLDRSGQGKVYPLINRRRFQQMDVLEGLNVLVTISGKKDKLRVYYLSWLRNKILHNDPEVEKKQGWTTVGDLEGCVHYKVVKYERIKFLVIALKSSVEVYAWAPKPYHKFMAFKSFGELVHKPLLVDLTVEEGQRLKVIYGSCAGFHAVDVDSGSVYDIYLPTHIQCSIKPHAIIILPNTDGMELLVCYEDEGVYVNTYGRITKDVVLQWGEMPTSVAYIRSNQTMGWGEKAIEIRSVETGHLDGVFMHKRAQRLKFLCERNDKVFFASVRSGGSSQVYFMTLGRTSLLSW
p160ROCK protein kinase, sequence (Q13464 2-1354): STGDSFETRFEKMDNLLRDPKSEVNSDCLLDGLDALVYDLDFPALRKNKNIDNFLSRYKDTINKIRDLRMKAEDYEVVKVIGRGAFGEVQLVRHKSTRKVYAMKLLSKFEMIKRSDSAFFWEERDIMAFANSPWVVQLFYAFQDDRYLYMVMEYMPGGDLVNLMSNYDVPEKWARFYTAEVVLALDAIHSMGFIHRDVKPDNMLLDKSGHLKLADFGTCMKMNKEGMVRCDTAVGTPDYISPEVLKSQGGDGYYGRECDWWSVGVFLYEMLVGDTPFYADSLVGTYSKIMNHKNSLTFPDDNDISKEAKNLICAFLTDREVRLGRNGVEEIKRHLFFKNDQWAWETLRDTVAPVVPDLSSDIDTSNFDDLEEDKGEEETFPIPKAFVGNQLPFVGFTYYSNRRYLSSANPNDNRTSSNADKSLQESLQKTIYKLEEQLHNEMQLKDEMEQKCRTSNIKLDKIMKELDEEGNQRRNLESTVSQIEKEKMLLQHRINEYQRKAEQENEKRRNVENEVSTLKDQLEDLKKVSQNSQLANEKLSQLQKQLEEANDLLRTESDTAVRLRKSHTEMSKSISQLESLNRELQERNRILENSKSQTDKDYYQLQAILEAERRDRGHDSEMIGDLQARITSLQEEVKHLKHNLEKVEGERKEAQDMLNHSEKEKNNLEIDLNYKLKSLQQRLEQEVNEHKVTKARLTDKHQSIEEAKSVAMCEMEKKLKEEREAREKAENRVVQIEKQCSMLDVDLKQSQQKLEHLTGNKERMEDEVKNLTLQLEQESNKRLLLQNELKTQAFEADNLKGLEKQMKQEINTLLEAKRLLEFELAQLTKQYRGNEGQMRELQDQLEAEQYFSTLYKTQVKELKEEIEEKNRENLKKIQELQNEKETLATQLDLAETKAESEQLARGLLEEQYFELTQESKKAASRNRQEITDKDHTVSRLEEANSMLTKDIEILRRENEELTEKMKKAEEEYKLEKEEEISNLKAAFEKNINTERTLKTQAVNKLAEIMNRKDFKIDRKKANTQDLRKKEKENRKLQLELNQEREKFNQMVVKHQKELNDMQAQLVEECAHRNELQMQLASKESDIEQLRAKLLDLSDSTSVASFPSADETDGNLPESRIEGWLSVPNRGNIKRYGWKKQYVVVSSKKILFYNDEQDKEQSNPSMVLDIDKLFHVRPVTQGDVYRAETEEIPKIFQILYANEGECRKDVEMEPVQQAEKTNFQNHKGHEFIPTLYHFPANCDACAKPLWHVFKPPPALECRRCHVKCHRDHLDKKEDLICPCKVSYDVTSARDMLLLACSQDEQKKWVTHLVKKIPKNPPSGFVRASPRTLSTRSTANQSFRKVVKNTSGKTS
High affinity nerve growth factor receptor (TRK-A), sequence (P04629 33-796): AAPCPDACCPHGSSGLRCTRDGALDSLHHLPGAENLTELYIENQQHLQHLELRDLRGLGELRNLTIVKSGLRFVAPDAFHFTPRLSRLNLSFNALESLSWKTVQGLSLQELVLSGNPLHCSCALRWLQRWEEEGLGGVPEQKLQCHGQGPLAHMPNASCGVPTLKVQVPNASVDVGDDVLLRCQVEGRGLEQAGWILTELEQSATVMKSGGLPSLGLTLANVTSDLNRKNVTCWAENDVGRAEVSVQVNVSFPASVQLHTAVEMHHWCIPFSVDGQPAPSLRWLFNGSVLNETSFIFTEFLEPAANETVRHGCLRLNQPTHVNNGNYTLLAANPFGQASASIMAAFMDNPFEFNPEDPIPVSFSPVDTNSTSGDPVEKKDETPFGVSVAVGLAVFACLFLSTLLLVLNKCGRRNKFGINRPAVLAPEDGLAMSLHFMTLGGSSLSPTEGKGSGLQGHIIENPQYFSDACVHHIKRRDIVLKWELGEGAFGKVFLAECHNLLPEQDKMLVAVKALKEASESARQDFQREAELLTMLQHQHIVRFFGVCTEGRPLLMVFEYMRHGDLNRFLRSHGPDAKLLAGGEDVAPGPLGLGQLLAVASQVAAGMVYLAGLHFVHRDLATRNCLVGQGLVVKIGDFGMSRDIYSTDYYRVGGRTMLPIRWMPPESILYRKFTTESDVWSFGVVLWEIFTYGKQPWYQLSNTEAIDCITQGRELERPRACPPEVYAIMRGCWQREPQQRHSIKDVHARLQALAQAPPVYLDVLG

## CNS(=O)(=O)C[C@H]1CC[C@H](N(C)c2ncnc3[nH]ccc23)CC1 [oclacitinib]
[1]
  Percent inhibition at 1000 nM oclacitinib (1st replicate): 32; 31%
[2]
  Percent inhibition at 1000 nM oclacitinib (1st replicate): 34; 32%
[3]
  Percent inhibition at 1000 nM oclacitinib (1st replicate): 41; 37%
[4]
  Percent inhibition at 1000 nM oclacitinib (1st replicate): 40; 40%
[5]
  Percent inhibition at 1000 nM oclacitinib (1st replicate): 42; 34%
